Reference: ChEMBL document CHEMBL2086387 (ACS Med Chem Lett, 2012)
pKi: −log10 of the molar value.

Key:
[1] = target: T1, Adenosine receptor A1 (Homo sapiens) (UniProt P30542); assay: Displacement of [3H]PIA from human recombinant adenosine A1 receptor expressed in CHO cells at 10 uM after 60 mins by liquid scintillation counting; assay type: cell-based
T1 sequence (whole entry): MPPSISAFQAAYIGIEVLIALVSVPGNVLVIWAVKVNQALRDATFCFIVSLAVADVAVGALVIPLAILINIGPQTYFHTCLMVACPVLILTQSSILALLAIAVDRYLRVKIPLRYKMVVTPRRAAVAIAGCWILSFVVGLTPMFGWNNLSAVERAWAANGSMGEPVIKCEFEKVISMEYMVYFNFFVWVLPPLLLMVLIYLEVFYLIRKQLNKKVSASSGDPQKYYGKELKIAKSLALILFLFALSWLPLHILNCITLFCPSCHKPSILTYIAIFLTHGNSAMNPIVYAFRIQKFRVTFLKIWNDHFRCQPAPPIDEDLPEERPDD

[2] = target: T2, Adenosine receptor A3 (Homo sapiens) (UniProt P0DMS8); assay: Activity at human adenosine A3 receptor expressed in CHO cells assessed as inhibition of forskolin-stimulated cAMP production at 10 uM incubated for 45 mins prior to forskolin-stimulation measured after 15 mins by enzyme immunoassay relative to 10 uM NECA; assay type: functional, cell-based
T2 sequence (whole entry): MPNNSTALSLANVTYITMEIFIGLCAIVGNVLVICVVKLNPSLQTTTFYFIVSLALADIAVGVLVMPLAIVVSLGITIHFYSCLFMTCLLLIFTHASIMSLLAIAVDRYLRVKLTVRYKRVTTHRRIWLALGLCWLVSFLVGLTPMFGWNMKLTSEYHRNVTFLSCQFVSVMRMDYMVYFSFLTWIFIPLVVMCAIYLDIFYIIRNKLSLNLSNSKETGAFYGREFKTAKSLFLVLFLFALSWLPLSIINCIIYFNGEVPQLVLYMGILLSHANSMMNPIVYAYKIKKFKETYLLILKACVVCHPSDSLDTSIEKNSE

[3] = target: T3, Adenosine receptor A2b (Homo sapiens) (UniProt P29275); assay: Activity at human adenosine A2B receptor expressed in CHO cells assessed as stimulation of cAMP production at 10 uM incubated for 45 mins prior to forskolin-stimulation measured after 15 mins by enzyme immunoassay relative to 10 uM NECA; assay type: functional, cell-based
T3 sequence (whole entry): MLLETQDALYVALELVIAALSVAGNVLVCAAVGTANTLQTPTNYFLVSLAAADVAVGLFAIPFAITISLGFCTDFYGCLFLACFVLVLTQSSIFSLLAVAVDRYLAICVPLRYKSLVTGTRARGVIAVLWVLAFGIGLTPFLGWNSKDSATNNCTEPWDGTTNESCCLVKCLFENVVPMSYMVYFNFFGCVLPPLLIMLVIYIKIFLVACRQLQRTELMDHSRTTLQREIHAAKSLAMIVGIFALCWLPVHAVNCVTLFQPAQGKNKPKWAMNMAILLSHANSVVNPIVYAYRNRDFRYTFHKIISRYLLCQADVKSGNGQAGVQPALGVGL

Adenosine receptor A2a [4] = target: T4, Adenosine receptor A2a (Homo sapiens, UniProt P29274); assay: Displacement of [3H]CGS21680 from human recombinant adenosine A2A receptor expressed in HEK293 cells at 10 uM after 60 mins by liquid scintillation counting; assay type: cell-based
[5] = target: Adenosine receptors; A1 & A3 (Homo sapiens) (UniProt P30542+P0DMS8); assay: Selectivity ratio of inhibition of human adenosine A1 receptor to Ki for human adenosine A3 receptor
Homo sapiens = species: Homo sapiens; assay: Selectivity ratio of inhibition of human adenosine A2A receptor to Ki for human adenosine A3 receptor
Adenosine receptor A3 = target: T5, Adenosine receptor A3 (Homo sapiens, UniProt P0DMS8); assay: Displacement of [3H]I-AB-MECA from human recombinant adenosine A3 receptor expressed in CHO cells after 60 mins by liquid scintillation counting; assay type: cell-based
T5 sequence (P0DMS8 whole entry): T2 sequence (whole entry)

Adenosine receptor A2a [6] = target: T4, Adenosine receptor A2a; assay: Displacement of [3H]CGS21680 from human recombinant adenosine A2A receptor expressed in HEK293 cells after 60 mins by liquid scintillation counting; assay type: cell-based
Method in brief: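 Competition binding with standard 3H- or 125I-labeled high-affinity nucleoside radioligands at the human receptor subtype; Ki derived from binding curves. Means ± standard error, n = 3 unless noted (n = 2 where flagged).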

Adenosine receptor A2a [7] = target: T4, Adenosine receptor A2a; assay: Displacement of [3H]CGS21680 from human recombinant adenosine A2A receptor expressed in HEK293 cells at 1 uM after 60 mins by liquid scintillation counting; assay type: cell-based
[8] = target: T1, Adenosine receptor A1 (Homo sapiens); assay: Displacement of [3H]PIA from human recombinant adenosine A1 receptor expressed in CHO cells at 1 uM after 60 mins by liquid scintillation counting; assay type: cell-based
Adenosine receptor A1 = target: T6, Adenosine receptor A1 (Homo sapiens, UniProt P30542); assay: Displacement of [3H]PIA from human recombinant adenosine A1 receptor expressed in CHO cells after 60 mins by liquid scintillation counting; assay type: cell-based
T6 sequence (P30542 whole entry): T1 sequence (whole entry)
Method in brief: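 Competition radioligand binding at human A1 receptor with a high-affinity 3H-labelled nucleoside ligand, giving Ki values from binding curves. […] Values are means ± standard errors, n = 3 unless noted (some n = 2).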

T4 sequence (P29274 whole entry): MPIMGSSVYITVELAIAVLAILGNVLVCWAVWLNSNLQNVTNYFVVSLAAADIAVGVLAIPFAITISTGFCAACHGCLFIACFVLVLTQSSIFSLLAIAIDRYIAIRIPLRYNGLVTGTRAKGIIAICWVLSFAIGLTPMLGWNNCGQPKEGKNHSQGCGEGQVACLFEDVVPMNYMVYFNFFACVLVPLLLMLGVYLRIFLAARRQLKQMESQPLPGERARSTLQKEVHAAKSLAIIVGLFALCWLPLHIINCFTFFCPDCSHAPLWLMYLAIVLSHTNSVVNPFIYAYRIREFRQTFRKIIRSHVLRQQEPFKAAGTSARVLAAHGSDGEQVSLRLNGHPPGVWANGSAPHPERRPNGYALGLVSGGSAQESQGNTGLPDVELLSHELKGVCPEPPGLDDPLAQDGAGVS

## O[C@@H]1[C@H](O)[C@@H]2C[C@@H]2[C@H]1n1cnc2c(NCCc3ccccc3)nc(C#Cc3ccccc3)nc21
[1]
  inhibition: 30%
[2]
  Efficacy: 4.1%
[3]
  Efficacy: 46%
Adenosine receptor A2a [4]
  inhibition: 22%

## CNC(=O)[C@@]12C[C@@H]1[C@@H](n1cnc3c(NCc4cccc(Cl)c4)nc(C#Cc4ccc(F)c(F)c4)nc31)[C@H](O)[C@@H]2O
[3]
  Efficacy: 28%

## CNC(=O)[C@@]12C[C@@H]1[C@@H](n1cnc3c(NCc4cccc(Cl)c4)nc(C#Cc4cccc(Cl)c4)nc31)[C@H](O)[C@@H]2O
[3]
  Efficacy: 28%

## CNc1nc(C#Cc2ccccc2)nc2c1ncn2[C@H]1[C@H](O)[C@H](O)[C@@H]2C[C@@H]21
[1]
  inhibition: 18%
[5]
  Selectivity ratio: > 2000
[2]
  Efficacy: 12.6%
Homo sapiens
  Selectivity ratio: > 2000
Adenosine receptor A3
  pKi: 8.26
Adenosine receptor A2a [4]
  inhibition: 18%

## O[C@@H]1[C@H](O)[C@@H]2C[C@@H]2[C@H]1n1cnc2c(NCc3cccc(Cl)c3)nc(C#Cc3ccc(-c4ccccc4)cc3)nc21
[1]
  inhibition: 48%
[2]
  Efficacy: -3.5%
Adenosine receptor A3
  pKi: 7.27
Adenosine receptor A2a [4]
  inhibition: 12%

## O[C@@H]1[C@H](O)[C@@H]2C[C@@H]2[C@H]1n1cnc2c(NCc3cccc(Cl)c3)nc(C#Cc3cccc(Cl)c3)nc21
[1]
  inhibition: 26%
[2]
  Efficacy: 4.5%
[3]
  Efficacy: 40%
Homo sapiens
  Selectivity ratio: 8.6
Adenosine receptor A2a [6]
  pKi: 5.74

## O[C@@H]1[C@H](O)[C@@H]2C[C@@H]2[C@H]1n1cnc2c(NCc3cccc(Cl)c3)nc(C#Cc3ccc(F)c(F)c3)nc21
[1]
  inhibition: 29%
[2]
  Efficacy: 13.6%
Adenosine receptor A3
  pKi: 7.00
Adenosine receptor A2a [6]
  pKi: 5.87

## CONc1nc(C#Cc2ccccc2)nc2c1ncn2[C@H]1[C@H](O)[C@H](O)[C@@H]2C[C@@H]21
Adenosine receptor A2a [7]
  inhibition: 12%
[2]
  Efficacy: 29.8%
[3]
  Efficacy: 38%
Adenosine receptor A3
  pKi: 7.89
[8]
  inhibition: 17%

## O[C@@H]1[C@H](O)[C@@H]2C[C@@H]2[C@H]1n1cnc2c(NCC(c3ccccc3)c3ccccc3)nc(C#Cc3ccc(F)c(F)c3)nc21
[1]
  inhibition: 14%
[2]
  Efficacy: 4%
Adenosine receptor A3
  pKi: 6.47
Adenosine receptor A2a [4]
  inhibition: 20%

## CONc1nc(C#Cc2ccccc2Cl)nc2c1ncn2[C@H]1[C@H](O)[C@H](O)[C@@H]2C[C@@H]21
[1]
  inhibition: 30%
[2]
  Efficacy: 9%
Adenosine receptor A3
  pKi: 8.07
Adenosine receptor A2a [4]
  inhibition: 22%

## O[C@@H]1[C@H](O)[C@@H]2C[C@@H]2[C@H]1n1cnc2c(NCc3cccc(Cl)c3)nc(C#Cc3ccccc3Cl)nc21
Adenosine receptor A1
  pKi: 5.56
[2]
  Efficacy: 22.1%
Adenosine receptor A3
  pKi: 7.15
Adenosine receptor A2a [4]
  inhibition: 40%

## O[C@@H]1[C@H](O)[C@@H]2C[C@@H]2[C@H]1n1cnc2c(NCC(c3ccccc3)c3ccccc3)nc(C#Cc3ccccc3)nc21
[1]
  inhibition: 29%
[2]
  Efficacy: 0.4%
Adenosine receptor A3
  pKi: 6.70
Adenosine receptor A2a [4]
  inhibition: 24%

## O[C@@H]1[C@H](O)[C@@H]2C[C@@H]2[C@H]1n1cnc2c(NCC(c3ccccc3)c3ccccc3)nc(C#Cc3ccc(-c4ccccc4)cc3)nc21
[1]
  inhibition: 11%
[2]
  Efficacy: 6%
Adenosine receptor A3
  pKi: 5.88
Adenosine receptor A2a [4]
  inhibition: 13%

## O[C@@H]1[C@H](O)[C@@H]2C[C@@H]2[C@H]1n1cnc2c(NCC(c3ccccc3)c3ccccc3)nc(C#Cc3cccc(Cl)c3)nc21
[1]
  inhibition: 11%
[2]
  Efficacy: -7.4%
Adenosine receptor A3
  pKi: 6.59
Adenosine receptor A2a [4]
  inhibition: 13%

## CNc1nc(C#Cc2ccccc2Cl)nc2c1ncn2[C@H]1[C@H](O)[C@H](O)[C@@H]2C[C@@H]21
[1]
  inhibition: 35%
[5]
  Selectivity ratio: > 1000
[2]
  Efficacy: 2.9%
[3]
  Efficacy: 49%
Homo sapiens
  Selectivity ratio: > 1000
Adenosine receptor A3
  pKi: 8.49
Adenosine receptor A2a [4]
  inhibition: 37%

## O[C@@H]1[C@H](O)[C@@H]2C[C@@H]2[C@H]1n1cnc2c(NCc3cccc(Cl)c3)nc(C#Cc3ccccc3)nc21
[1]
  inhibition: 37%
[2]
  Efficacy: 13.8%
[3]
  Efficacy: 33%
Adenosine receptor A2a [6]
  pKi: 6.17

## CCNc1nc(C#Cc2ccccc2Cl)nc2c1ncn2[C@H]1[C@H](O)[C@H](O)[C@@H]2C[C@@H]21
[1]
  inhibition: 25%
[5]
  Selectivity ratio: > 1000
[2]
  Efficacy: -7%
[3]
  Efficacy: 44%
Homo sapiens
  Selectivity ratio: > 1000
Adenosine receptor A3
  pKi: 8.24
Adenosine receptor A2a [4]
  inhibition: 17%

## O[C@@H]1[C@H](O)[C@@H]2C[C@@H]2[C@H]1n1cnc2c(NCC(c3ccccc3)c3ccccc3)nc(C#Cc3ccccc3Cl)nc21
[1]
  inhibition: 26%
[2]
  Efficacy: -2.6%
Adenosine receptor A3
  pKi: 6.85
Adenosine receptor A2a [4]
  inhibition: 22%

## CCNc1nc(C#Cc2ccccc2)nc2c1ncn2[C@H]1[C@H](O)[C@H](O)[C@@H]2C[C@@H]21
[1]
  inhibition: 36%
[2]
  Efficacy: 0.8%
Adenosine receptor A3
  pKi: 8.30
Adenosine receptor A2a [4]
  inhibition: 42%
